Test results: ChEMBL document CHEMBL1641377, “Discovery of novel, potent, selective, and orally active human glucagon receptor antagonists containing a pyrazole core” (Bioorg Med Chem Lett, 2011)
Activity calls are given as the source filed them. The rule behind the calls is not given here.

Key:
[1] = target: T1, Gastric inhibitory polypeptide receptor (Homo sapiens, UniProt P48546); test: Antagonist activity at human GIPR expressed in CHO cells assessed as inhibition of glucagon-induced cAMP accumulation; type: functional, cell-based
T1 sequence (P48546 whole entry): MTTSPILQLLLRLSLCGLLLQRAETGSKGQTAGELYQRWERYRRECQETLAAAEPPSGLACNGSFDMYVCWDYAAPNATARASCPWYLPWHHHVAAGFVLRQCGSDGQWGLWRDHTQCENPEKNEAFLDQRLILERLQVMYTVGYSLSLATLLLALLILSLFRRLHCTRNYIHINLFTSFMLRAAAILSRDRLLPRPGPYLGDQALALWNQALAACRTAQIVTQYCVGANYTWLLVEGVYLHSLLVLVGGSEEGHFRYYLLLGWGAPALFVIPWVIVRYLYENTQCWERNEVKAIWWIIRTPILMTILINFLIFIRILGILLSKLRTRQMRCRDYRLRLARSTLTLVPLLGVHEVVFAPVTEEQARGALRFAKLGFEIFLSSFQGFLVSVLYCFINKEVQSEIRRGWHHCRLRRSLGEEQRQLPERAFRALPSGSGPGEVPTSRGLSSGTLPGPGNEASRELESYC

Glucagon receptor [2] = target: T2, Glucagon receptor (Homo sapiens, UniProt P47871); test: Displacement of [125I]glucagon from human GCGR expressed in CHO cells; type: cell-based
Procedure, shortened: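 Binding inhibition of 125I-glucagon to human GCGR expressed in CHO cell membranes; IC50 reported, n given where replicated.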

[3] = target: T3, Gastric inhibitory polypeptide receptor (Homo sapiens) (UniProt P48546); test: Antagonist activity at human GIPR expressed in CHO cells assessed as inhibition of glucagon-induced cAMP accumulation at 10 uM; type: functional, cell-based
T3 sequence (whole entry): T1 sequence (P48546 whole entry)

Glucagon receptor [4] = target: T2, Glucagon receptor; test: Antagonist activity at human GCGR expressed in CHO cells assessed as inhibition of glucagon-induced cAMP accumulation; type: functional, cell-based
Procedure, shortened: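 Inhibition of glucagon-induced cAMP accumulation in CHO cells transfected with human GCGR; IC50 derived, n given where replicated.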

Mus musculus [5] = test: Antidiabetic activity in transgenic mouse expressing human GCGR assessed as inhibition of glucagon-induced blood glucose excursion at 10 mg/kg, po administered 60 mins before glucagon challenge measured after 48 mins; type: functional, organism-based; design: dose 10 mg/kg
Procedure, shortened: (§1)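 hGCGR transgenic mice (only functional receptor is human GCGR), 9 per group, given compound orally, then glucagon 15 µg/kg IP 60 min later (one arm dosed 30 mpk three hours before challenge); blood glucose monitored at 12, 24, 36 and 48 min after glucagon.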

Mus musculus [6] = test: Antidiabetic activity in transgenic mouse expressing human GCGR assessed as inhibition of glucagon-induced blood glucose excursion at 30 mg/kg, po administered 60 mins before glucagon challenge measured after 48 mins; type: functional, organism-based; design: dose 30 mg/kg; procedure, shortened: as §1
[7] = Blood clearance in po dosed mouse; type: ADME, organism-based
Mus musculus [8] = test: Dose normalized AUC in po dosed mouse; type: ADME, organism-based; conditions: in vivo
[9] = Half life in po dosed mouse; type: ADME, organism-based; conditions: in vivo

T2 sequence (P47871 whole entry): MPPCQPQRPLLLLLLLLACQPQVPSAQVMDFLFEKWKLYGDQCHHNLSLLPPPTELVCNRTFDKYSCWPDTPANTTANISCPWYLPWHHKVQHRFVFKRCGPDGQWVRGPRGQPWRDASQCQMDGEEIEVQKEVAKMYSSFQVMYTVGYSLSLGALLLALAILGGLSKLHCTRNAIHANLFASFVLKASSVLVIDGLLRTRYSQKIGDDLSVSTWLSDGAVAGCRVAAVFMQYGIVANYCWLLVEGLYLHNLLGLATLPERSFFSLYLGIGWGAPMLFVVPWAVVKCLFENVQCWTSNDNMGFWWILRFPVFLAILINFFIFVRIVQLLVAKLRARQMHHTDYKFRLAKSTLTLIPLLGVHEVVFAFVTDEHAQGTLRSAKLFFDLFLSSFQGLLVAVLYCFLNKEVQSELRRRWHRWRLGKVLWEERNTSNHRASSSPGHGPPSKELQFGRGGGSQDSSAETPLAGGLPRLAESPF

Row | Compound | IC50 [1] [nM] | IC50 (Glucagon receptor [2]) [nM] | inhibition [3] [%] | further results
1 | O=C(O)CCNC(=O)c1ccc(Cc2cnn(-c3ccc(OC(F)(F)F)cc3)c2C2CCCCC2)cc1 | > 25000 | 7200 |  | 
2 | CC(c1ccc(Cl)cc1)c1cc(-c2ccc(OC(F)(F)F)cc2)nn1Cc1ccc(C(=O)NCCC(=O)O)cc1 (stereo unspecified) |  | 730 | 22 | 
3 | CC(C)(C)[C@H]1CC[C@H](N(Cc2ccc(C(=O)Nc3nn[nH]n3)cc2)C(=O)Nc2ccc(OC(F)(F)F)cc2)CC1 | 45 | 3.2 |  | IC50 (Glucagon receptor [4]): 46 nM
4 | CC(C)(C)[C@H]1CC[C@H](c2cc(-c3ccc(OC(F)(F)F)cc3)nn2Cc2ccc(C(=O)Nc3nnn[nH]3)cc2)CC1 | 5700 | 63 |  | IC50 (Glucagon receptor [4]): 170 nM
5 | O=C(O)CCNC(=O)c1ccc(Cc2cc(-c3ccc(OC(F)(F)F)cc3)n(C3CCCCC3)n2)cc1 |  | 1700 |  | 
6 | O=C(Nc1nn[nH]n1)c1ccc(Cc2cc(-c3ccc(OC(F)(F)F)cc3)nn2C2CCCCC2)cc1 |  | 4200 | 42 | 
7 | O=C(Nc1nn[nH]n1)c1ccc(Cn2nc(C3CCCCC3)cc2-c2ccc(OC(F)(F)F)cc2)cc1 | 910 | 810 |  | 
8 | CS(=O)(=O)c1ccc(-c2cc(-c3ccc(OC(F)(F)F)cc3)nn2Cc2ccc(C(=O)NCCC(=O)O)cc2)cc1 |  | 1200 | 31 | 
9 | CN(CCC(=O)O)C(=O)c1ccc(Cn2nc(-c3ccc(OC(F)(F)F)cc3)cc2-c2ccc(OC(F)(F)F)cc2)cc1 |  | 7200 | 9 | 
10 | O=C(Nc1nnn[nH]1)c1ccc(Cc2cn(-c3ccc(OC(F)(F)F)cc3)nc2C2CCCCC2)cc1 | > 10000 | 5300 |  | 
11 | O=C(O)CNC(=O)c1ccc(Cn2nc(-c3ccc(OC(F)(F)F)cc3)cc2-c2ccc(OC(F)(F)F)cc2)cc1 |  | 3000 | -3 | IC50 (Glucagon receptor [4]): 1300 nM
12 | O=C(O)CCNC(=O)c1ccc(Cn2nc(-c3ccc(OC(F)(F)F)cc3)cc2-c2cc(Cl)cc(Cl)c2)cc1 |  | 95 | 21 | IC50 (Glucagon receptor [4]): 230 nM
13 | O=C(O)CCNC(=O)c1ccc(Cn2nc(-c3ccc(OC(F)(F)F)cc3)cc2-c2ccc(OC(F)(F)F)cc2)cc1 |  | 490 |  | IC50 (Glucagon receptor [4]): 370 nM
14 | O=C(NCc1nn[nH]n1)c1ccc(Cn2nc(-c3cc(Cl)cc(Cl)c3)cc2-c2ccc(OC(F)(F)F)cc2)cc1 |  |  |  | inhibition (Mus musculus [5]): inactive
15 | CC(c1ccc(Cl)cc1)c1cc(-c2ccc(OC(F)(F)F)cc2)nn1Cc1ccc(C(=O)Nc2nn[nH]n2)cc1 (stereo unspecified) |  | 520 | 21 | 
16 | CC(c1ccc(C(=O)Nc2nnn[nH]2)cc1)n1nc(-c2ccc(OC(F)(F)F)cc2)cc1-c1ccc(OC(F)(F)F)cc1 (stereo unspecified) | 6000 | 130 |  | 
17 | O=C(O)CCNC(=O)c1ccc(Cc2cc(-c3ccc(OC(F)(F)F)cc3)nn2C2CCCCC2)cc1 |  | 2900 | 39 | 
18 | CC(c1ccc(Cl)cc1)c1cc(-c2ccc(OC(F)(F)F)cc2)n(Cc2ccc(C(=O)NCCC(=O)O)cc2)n1 (stereo unspecified) |  | 2400 | 0 | 
19 | CS(=O)(=O)c1ccc(-c2cc(-c3ccc(OC(F)(F)F)cc3)n(Cc3ccc(C(=O)Nc4nnn[nH]4)cc3)n2)cc1 |  | 570 |  | 
20 | CC(C)(C)[C@H]1CC[C@H](c2cc(-c3ccc(OC(F)(F)F)cc3)nn2Cc2ccc(C(=O)Nc3nn[nH]n3)cc2)CC1 |  |  |  | inhibition (Mus musculus [6]): Active; inhibition (Mus musculus [5]): Active
21 | O=C(O)CNC(=O)c1cccc(Cn2nc(-c3ccc(OC(F)(F)F)cc3)cc2-c2ccc(OC(F)(F)F)cc2)c1 |  | 2900 | 34 | 
22 | O=C(Nc1nn[nH]n1)c1ccc(Cn2nc(-c3ccc(OC(F)(F)F)cc3)cc2C2CCCCC2)cc1 | 2100 | 120 |  | CL/F [7]: 8.2 mL/min/kg; AUC (Mus musculus [8]): 1.5 µM·kg·h/mg; half-life [9]: 2.7 h; IC50 (Glucagon receptor [4]): 160 nM

Row | Compound | IC50 [1] [nM] | IC50 (Glucagon receptor [2]) [nM] | inhibition [3] [%] | further results
23 | O=C(Nc1nn[nH]n1)c1cccc(Cn2nc(-c3ccc(OC(F)(F)F)cc3)cc2-c2ccc(OC(F)(F)F)cc2)c1 |  | 1100 | 2 | 
24 | CC(C)(C)[C@H]1CC[C@H](c2cc(-c3ccc(OC(F)(F)F)cc3)nn2Cc2ccc(C(=O)NCCC(=O)O)cc2)CC1 |  | 480 | 6 | 
25 | O=C(Nc1nn[nH]n1)c1ccc(Cn2nc(-c3ccc(OC(F)(F)F)cc3)cc2-c2ccc(OC(F)(F)F)cc2)cc1 |  | 43 | 46 | inhibition (Mus musculus [6]): Active; inhibition (Mus musculus [5]): Active; IC50 (Glucagon receptor [4]): 47 nM
26 | CS(=O)(=O)c1ccc(-c2cc(-c3ccc(OC(F)(F)F)cc3)nn2Cc2ccc(C(=O)Nc3nnn[nH]3)cc2)cc1 |  | 220 |  | 
27 | CC(c1ccc(C(=O)NCCC(=O)O)cc1)n1nc(-c2ccc(OC(F)(F)F)cc2)cc1-c1ccc(OC(F)(F)F)cc1 (stereo unspecified) |  | 250 | 46 | 
28 | O=C(O)CCCNC(=O)c1ccc(Cn2nc(-c3ccc(OC(F)(F)F)cc3)cc2-c2ccc(OC(F)(F)F)cc2)cc1 |  | 1100 | 15 | 
29 | O=C(Nc1nn[nH]n1)c1ccc(Cc2cc(-c3ccc(OC(F)(F)F)cc3)n(C3CCCCC3)n2)cc1 |  | 2900 | 50 | 
30 | O=C(O)CCNC(=O)c1cccc(Cn2nc(-c3ccc(OC(F)(F)F)cc3)cc2-c2ccc(OC(F)(F)F)cc2)c1 |  | 330 | 73 | 
31 | O=C(Nc1nn[nH]n1)c1ccc(Cn2nc(-c3cc(Cl)cc(Cl)c3)cc2-c2ccc(OC(F)(F)F)cc2)cc1 |  |  |  | inhibition (Mus musculus [6]): Active; inhibition (Mus musculus [5]): inactive
32 | O=C(Nc1nnn[nH]1)c1ccc(Cn2nc(-c3cc(Cl)cc(Cl)c3)cc2-c2ccc(OC(F)(F)F)cc2)cc1 | 7100 | 39 |  | IC50 (Glucagon receptor [4]): 44 nM
33 | CC(C)(C)[C@H]1CC[C@H](N(Cc2ccc(C(=O)NCCC(=O)O)cc2)C(=O)Nc2ccc(OC(F)(F)F)cc2)CC1 | 1300 | 21 |  | IC50 (Glucagon receptor [4]): 140 nM
34 | O=C(NCc1nnn[nH]1)c1ccc(Cn2nc(-c3cc(Cl)cc(Cl)c3)cc2-c2ccc(OC(F)(F)F)cc2)cc1 | > 10000 | 120 |  | 
35 | O=C(Nc1nn[nH]n1)c1ccc(Cc2cnn(-c3ccc(OC(F)(F)F)cc3)c2C2CCCCC2)cc1 | > 20000 | 16000 |  | 
36 | O=C(O)CCNC(=O)c1ccc(Cn2nc(-c3ccc(OC(F)(F)F)cc3)cc2C2CCCCC2)cc1 | 2800 | 3800 |  | 
37 | O=C(NC[C@@H](O)C(=O)O)c1ccc(Cn2nc(-c3cc(Cl)cc(Cl)c3)cc2-c2ccc(OC(F)(F)F)cc2)cc1 | > 25000 | 28 |  | 
38 | CS(=O)(=O)c1ccc(-c2cc(-c3ccc(OC(F)(F)F)cc3)nn2Cc2ccc(C(=O)Nc3nn[nH]n3)cc2)cc1 |  |  | 36 | 
39 | CC(c1ccc(Cl)cc1)c1cc(-c2ccc(OC(F)(F)F)cc2)n(Cc2ccc(C(=O)Nc3nn[nH]n3)cc2)n1 (stereo unspecified) |  | 430 | 20 | 
40 | CS(=O)(=O)c1ccc(-c2cc(-c3ccc(OC(F)(F)F)cc3)n(Cc3ccc(C(=O)NCCC(=O)O)cc3)n2)cc1 |  | 2700 | 43 | 
41 | CS(=O)(=O)c1ccc(-c2cc(-c3ccc(OC(F)(F)F)cc3)n(Cc3ccc(C(=O)Nc4nn[nH]n4)cc3)n2)cc1 |  |  | 45 | 
42 | O=C(Nc1nnn[nH]1)c1ccc(Cn2nc(-c3ccc(OC(F)(F)F)cc3)cc2-c2cc(Cl)cc(Cl)c2)cc1 | 3000 | 36 |  | IC50 (Glucagon receptor [4]): 35 nM
43 | O=C(O)CCNC(=O)c1ccc(Cc2cn(-c3ccc(OC(F)(F)F)cc3)nc2C2CCCCC2)cc1 | 7400 | 1200 |  | 
44 | O=C(O)CCCNC(=O)c1cccc(Cn2nc(-c3ccc(OC(F)(F)F)cc3)cc2-c2ccc(OC(F)(F)F)cc2)c1 |  | 1100 | 49 | 
